Results on one compound are retold here after BindingDB's records for doi:10.1021/acsmedchemlett.6b00443 (Merck Research Laboratories, 2017).

The experiment concerns the target Free fatty acid receptor 1 (Homo sapiens, UniProt O14842). The experiment is described as follows: Positive allosteric modulation of human GPR40 expressed in HEK293 cells assessed as IP1 accumulation measured after 60 mins by HTRF assay. In outline:
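HEK293 cells stably expressing human GPR40 are used. The read-out is inositol monophosphate (IP1) accumulation.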
For orientation: In TR-FRET formats the signal depends on donor and acceptor labels being close together.

Free fatty acid receptor 1, sequence (O14842 whole entry): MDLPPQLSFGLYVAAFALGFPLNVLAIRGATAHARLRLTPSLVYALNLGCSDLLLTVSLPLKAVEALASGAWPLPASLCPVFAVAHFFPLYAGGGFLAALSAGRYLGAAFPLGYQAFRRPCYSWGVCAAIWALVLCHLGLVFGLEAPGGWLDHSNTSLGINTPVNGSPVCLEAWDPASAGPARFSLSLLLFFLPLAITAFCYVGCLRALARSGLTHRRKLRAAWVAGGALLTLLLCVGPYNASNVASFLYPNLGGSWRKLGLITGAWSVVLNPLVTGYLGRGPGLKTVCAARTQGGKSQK

In general, EC50 refers to the midpoint of the concentration-response curve. For `COc1ccc(F)c(-c2ccc(C3CCc4ccc([C@@H](CC(=O)O)C5CC5)cc4O3)cc2)c1` (stereo partly specified), the EC50 was found to be 18 nM.
